Laboratory results taken from ChEMBL document CHEMBL2062449, “Eco-friendly synthesis and biological evaluation of substituted pyrano[2,3-c]pyrazoles” (Bioorg Med Chem Lett, 2012).
≈ marks a conversion by molar mass, not a printed value.

Columns and labels:
MCF7 [1] = assay: Cytotoxicity against estrogen receptor-positive human MCF7 cells assessed as inhibition of cell proliferation after 24 hrs by MTT assay; type: functional, cell-based; settings: Homo sapiens, MCF7, 24 h; read-out: IC50
How it was run: (§1)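 MTT assay on MCF-7 human breast cancer cells, Taxol as reference; percentage inhibition of cell proliferation read at graded concentrations from 0.1 to 50 μg/mL (typically five or six levels per compound); IC50 in μg/mL derived from the inhibition series.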

Rattus norvegicus [2] = assay: Antiinflammatory activity in Wistar rat assessed as protection against carrageenan-induced paw edema at 100 mg/kg, po administered 1 hr before carrageenan challenge measured after 1 hr; type: functional
Pseudomonas aeruginosa [3] = assay: Antibacterial activity against Pseudomonas aeruginosa after 18 to 24 hrs by broth microdilution method; type: functional
MCF7 [4] = assay: Cytotoxicity against estrogen receptor-positive human MCF7 cells assessed as inhibition of cell proliferation at 2 ug/ml after 24 hrs by MTT assay; type: functional; settings: MCF7, 24 h; how it was run: as §1
MCF7 [5] = assay: Cytotoxicity against estrogen receptor-positive human MCF7 cells assessed as inhibition of cell proliferation at 5 ug/ml after 24 hrs by MTT assay; type: functional; settings: MCF7, 24 h; how it was run: as §1
Rattus norvegicus [6] = assay: Antiinflammatory activity in Wistar rat assessed as protection against carrageenan-induced paw edema at 100 mg/kg, po administered 1 hr before carrageenan challenge measured after 30 mins; type: functional
MCF7 [7] = assay: Cytotoxicity against estrogen receptor-positive human MCF7 cells assessed as inhibition of cell proliferation at 3 ug/ml after 24 hrs by MTT assay; type: functional; settings: MCF7, 24 h; how it was run: as §1
Rattus norvegicus [8] = assay: Antiinflammatory activity in Wistar rat assessed as protection against carrageenan-induced paw edema at 100 mg/kg, po administered 1 hr before carrageenan challenge measured after 4 hrs; type: functional
Escherichia coli [9] = assay: Antibacterial activity against Escherichia coli after 18 to 24 hrs by broth microdilution method; type: functional
Rattus norvegicus [10] = assay: Antiinflammatory activity in Wistar rat assessed as protection against carrageenan-induced paw edema at 100 mg/kg, po administered 1 hr before carrageenan challenge measured after 2 hrs; type: functional
Bacillus subtilis [11] = assay: Antibacterial activity against Bacillus subtilis after 18 to 24 hrs by broth microdilution method; type: functional
Rattus norvegicus [12] = assay: Antiinflammatory activity in Wistar rat assessed as protection against carrageenan-induced paw edema at 100 mg/kg, po administered 1 hr before carrageenan challenge measured after 3 hrs; type: functional
Pseudomonas aeruginosa [13] = assay: Antibacterial activity against Pseudomonas aeruginosa at 100 ug/[…] after 24 hrs by agar diffusion method; type: functional
How it was run: (§2)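 Single-concentration antibacterial screen at 100 μg/50 μL per test against the standard bacterial strains.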

Staphylococcus aureus [14] = assay: Antibacterial activity against Staphylococcus aureus after 18 to 24 hrs by broth microdilution method; type: functional
MCF7 [15] = assay: Cytotoxicity against estrogen receptor-positive human MCF7 cells assessed as inhibition of cell proliferation at 1 ug/ml after 24 hrs by MTT assay; type: functional; settings: MCF7, 24 h; how it was run: as §1
Bacillus subtilis [16] = assay: Antibacterial activity against Bacillus subtilis at […] after 24 hrs by agar diffusion method; type: functional; how it was run: as §2
Staphylococcus aureus [17] = assay: Antibacterial activity against Staphylococcus aureus at […] after 24 hrs by agar diffusion method; type: functional; how it was run: as §2
Escherichia coli [18] = assay: Antibacterial activity against Escherichia coli at […] after 24 hrs by agar diffusion method; type: functional; how it was run: as §2
MCF7 [19] = assay: Cytotoxicity against estrogen receptor-positive human MCF7 cells assessed as inhibition of cell proliferation at 4 ug/ml after 24 hrs by MTT assay; type: functional; settings: MCF7, 24 h; how it was run: as §1
MCF7 [20] = assay: Cytotoxicity against estrogen receptor-positive human MCF7 cells assessed as inhibition of cell proliferation at 10 ug/ml after 24 hrs by MTT assay; type: functional; settings: MCF7, 24 h; how it was run: as §1
MCF7 [21] = assay: Cytotoxicity against estrogen receptor-positive human MCF7 cells assessed as inhibition of cell proliferation at 25 ug/ml after 24 hrs by MTT assay; type: functional; settings: MCF7, 24 h; how it was run: as §1
MCF7 [22] = assay: Cytotoxicity against estrogen receptor-positive human MCF7 cells assessed as inhibition of cell proliferation at 50 ug/ml after 24 hrs by MTT assay; type: functional; settings: MCF7, 24 h; how it was run: as §1
MCF7 [23] = assay: Cytotoxicity against estrogen receptor-positive human MCF7 cells assessed as inhibition of cell proliferation at 8 ug/ml after 24 hrs by MTT assay; type: functional; settings: MCF7, 24 h; how it was run: as §1
MCF7 [24] = assay: Cytotoxicity against estrogen receptor-positive human MCF7 cells assessed as inhibition of cell proliferation at 0.5 ug/ml after 24 hrs by MTT assay; type: functional; settings: MCF7, 24 h; how it was run: as §1
MCF7 [25] = assay: Cytotoxicity against estrogen receptor-positive human MCF7 cells assessed as inhibition of cell proliferation at 6 ug/ml after 24 hrs by MTT assay; type: functional; settings: MCF7, 24 h; how it was run: as §1
MCF7 [26] = assay: Cytotoxicity against estrogen receptor-positive human MCF7 cells assessed as inhibition of cell proliferation at 0.25 ug/ml after 24 hrs by MTT assay; type: functional; settings: MCF7, 24 h; how it was run: as §1
MCF7 [27] = assay: Cytotoxicity against estrogen receptor-positive human MCF7 cells assessed as inhibition of cell proliferation at 0.1 ug/ml after 24 hrs by MTT assay; type: functional; settings: MCF7, 24 h; how it was run: as §1
MCF7 [28] = assay: Cytotoxicity against estrogen receptor-positive human MCF7 cells assessed as inhibition of cell proliferation at 2.5 ug/ml after 24 hrs by MTT assay; type: functional; settings: MCF7, 24 h; how it was run: as §1

| Structure (SMILES) | IC50 (MCF7 [1]) [µg/mL] | Activity (Rattus norvegicus [2]) [%] | MIC (Pseudomonas aeruginosa [3]) [µg/mL] | inhibition at 5 µg/mL (MCF7 [5]) [%] | Activity (Rattus norvegicus [6]) [%] | Activity (Rattus norvegicus [8]) [%] | MIC (Escherichia coli [9]) [µg/mL] | Activity (Rattus norvegicus [10]) [%] | MIC (Bacillus subtilis [11]) [µg/mL] | Activity (Rattus norvegicus [12]) [%] | inhibition zone (IZ) (Pseudomonas aeruginosa [13]) [mm] | MIC (Staphylococcus aureus [14]) [µg/mL] | inhibition at 1 µg/mL (MCF7 [15]) [%] | inhibition zone (IZ) (Bacillus subtilis [16]) [mm] | inhibition zone (IZ) (Staphylococcus aureus [17]) [mm] | inhibition zone (IZ) (Escherichia coli [18]) [mm] | inhibition at 10 µg/mL (MCF7 [20]) [%] | inhibition at 25 µg/mL (MCF7 [21]) [%] | inhibition at 50 µg/mL (MCF7 [22]) [%] | also measured |
| --- | --- | --- | --- | --- | --- | --- | --- | --- | --- | --- | --- | --- | --- | --- | --- | --- | --- | --- | --- | --- |
| Cc1n[nH]c2c1C(c1cccs1)C(C#N)=C(N)O2 (stereo not drawn) | 4.44 (≈ 17.2 µM) | 38.8 | 3.12 (≈ 12.1 µM) | 61.7 | 23.5 | 51.6 | 3.12 (≈ 12.1 µM) | 50.8 | 3.12 (≈ 12.1 µM) | 64.5 | 14 | 3.12 (≈ 12.1 µM) | 0.28 | 18 | 15 | 20 |  |  |  | inhibition at 2 µg/mL (MCF7 [4]): 19.1%; inhibition at 3 µg/mL (MCF7 [7]): 22%; inhibition at 4 µg/mL (MCF7 [19]): 41.8% |
| Cc1[nH]nc2c1C(c1c(F)c(F)c(F)c(F)c1F)C(C#N)=C(N)O2 (stereo not drawn) | 45.5 (≈ 133 µM) |  | 1.56 (≈ 4.56 µM) | 6.96 |  |  | 1.56 (≈ 4.56 µM) |  | 3.12 (≈ 9.13 µM) |  | 15 | 3.12 (≈ 9.13 µM) | 1.1 | 15 | 18 | 14 | 16.2 | 45.1 | 65.6 |  |
| CC1=NN=C2OC(N)=C(C#N)C(c3ccc(Oc4nc(Cl)c(Cl)cc4Cl)cc3)C12 (stereo not drawn) | 4.46 (≈ 9.95 µM) | 50 | 3.12 (≈ 6.96 µM) |  | 29.4 | 54.9 | 1.56 (≈ 3.48 µM) | 67.1 | 6.25 (≈ 13.9 µM) | 72 | 14 | 3.12 (≈ 6.96 µM) | 17.4 | 20 | 15 | 22 |  |  |  | inhibition at 2 µg/mL (MCF7 [4]): 31.9%; inhibition at 8 µg/mL (MCF7 [23]): 68.6%; inhibition at 0.5 µg/mL (MCF7 [24]): 5.34%; inhibition at 6 µg/mL (MCF7 [25]): 65.2%; inhibition at 4 µg/mL (MCF7 [19]): 42.5% |
| Cc1[nH]nc2c1C(c1cccc(Oc3ccccc3)c1)C(C#N)=C(N)O2 (stereo not drawn) | 1.63 (≈ 4.73 µM) | 33.3 |  | 83.7 | 17.6 | 61.5 |  | 47.9 |  | 66.6 | 11 |  | 43.5 | 9 | 7 | 9 |  |  |  | inhibition at 0.25 µg/mL (MCF7 [26]): 14%; inhibition at 0.1 µg/mL (MCF7 [27]): 8.26%; inhibition at 2.5 µg/mL (MCF7 [28]): 68.6%; inhibition at 0.5 µg/mL (MCF7 [24]): 20.2% |
| Cc1[nH]nc2c1C(c1cccc(Oc3nc(Cl)c(Cl)cc3Cl)c1)C(C#N)=C(N)O2 (stereo not drawn) | 42.8 (≈ 95.5 µM) | 47.2 | 6.25 (≈ 13.9 µM) | 16.3 | 23.5 | 53.8 | 3.12 (≈ 6.96 µM) | 64.3 | 6.25 (≈ 13.9 µM) | 70.9 | 15 | 6.25 (≈ 13.9 µM) | 0.41 | 21 | 16 | 23 | 34.6 | 42.4 | 50.1 |  |
| Cc1nn(-c2ccccc2)c2c1C(c1ccc(O)cc1)C(C#N)=C(N)O2 (stereo not drawn) | 47.5 (≈ 138 µM) | 30.5 | 3.12 (≈ 9.07 µM) | 5.96 | 11.7 | 50.5 | 12.5 (≈ 36.3 µM) | 43.8 | 6.25 (≈ 18.1 µM) | 56.9 | 15 | 6.25 (≈ 18.1 µM) | 2.1 | 17 | 15 | 16 | 22.9 | 30.8 | 50.2 |  |
| Cc1nn(-c2ccccc2)c2c1C(c1cccc(Oc3ccccc3)c1)C(C#N)=C(N)O2 (stereo not drawn) |  |  | 3.12 (≈ 7.43 µM) |  |  |  | 6.25 (≈ 14.9 µM) |  | 6.25 (≈ 14.9 µM) |  |  | 3.12 (≈ 7.43 µM) |  |  | 15 | 18 |  |  |  |  |
| Cc1nn(-c2ccccc2)c2c1C(c1cccc(Oc3nc(Cl)c(Cl)cc3Cl)c1)C(C#N)=C(N)O2 (stereo not drawn) |  |  | 6.25 (≈ 11.9 µM) |  |  |  | 12.5 (≈ 23.8 µM) |  | 6.25 (≈ 11.9 µM) |  | 16 | 6.25 (≈ 11.9 µM) |  | 15 | 16 | 14 |  |  |  |  |
| Cc1nn(-c2ccccc2)c2c1C1(C(=O)Nc3ccccc31)C(C#N)=C(N)O2 (stereo not drawn) | 16.8 (≈ 45.4 µM) | 25 | 6.25 (≈ 16.9 µM) | 26.6 | 23.5 | 47.2 | 3.12 (≈ 8.46 µM) | 46.5 | 3.12 (≈ 8.46 µM) | 68.8 | 15 | 3.12 (≈ 8.46 µM) | 19.3 | 19 | 14 | 21 | 40.3 | 64.6 | 86.5 |  |
| O=C(O)c1cn(C2CC2)c2cc(N3CCNCC3)c(F)cc2c1=O [CIPROFLOXACIN] |  |  | 1.56 (≈ 4.71 µM) |  |  |  |  |  | 1.56 (≈ 4.71 µM) |  |  | 1.56 (≈ 4.71 µM) |  |  |  |  |  |  |  |  |
